Source: PubChem BioAssay
GSTO1 inh: inhibitors of recombinant GSTO1, primary screen, counter-screen for RBBP9 inhibitor project, biochemical, fluorescence polarization. inhibition, % at 5.96 µM. hit rate 1.1% among 300,000. Glutathione S-transferase omega-1 (Homo sapiens), P78417. activity-based probe fluorescence polarization. AID 1974, 2009;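 active = inhibition above the campaign mean inhibition plus 3 SD, cut at about 35% in these data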;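 note: 0% = GSTO1-1 with DMSO and 100% = wells lacking GSTO1-1 enzyme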
Apaf-1 inh: inhibitors of human Apaf-1 apoptosome, primary screen, biochemical, DEVD-Rh110 fluorescence, uHTS. Apoptotic protease-activating factor 1 (Homo sapiens), O14727. reconstituted apoptosome caspase-3 activity. inhibition, % at 20 µM. hit rate 0.71% among 330,000. AID 489030, 2010; active = inhibition of at least 40% at 20 µM;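 note: plate controls were DMSO wells for no effect and DEVD-CHO caspase inhibitor wells for full effect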
Target sequence (O14727 whole entry, looked up): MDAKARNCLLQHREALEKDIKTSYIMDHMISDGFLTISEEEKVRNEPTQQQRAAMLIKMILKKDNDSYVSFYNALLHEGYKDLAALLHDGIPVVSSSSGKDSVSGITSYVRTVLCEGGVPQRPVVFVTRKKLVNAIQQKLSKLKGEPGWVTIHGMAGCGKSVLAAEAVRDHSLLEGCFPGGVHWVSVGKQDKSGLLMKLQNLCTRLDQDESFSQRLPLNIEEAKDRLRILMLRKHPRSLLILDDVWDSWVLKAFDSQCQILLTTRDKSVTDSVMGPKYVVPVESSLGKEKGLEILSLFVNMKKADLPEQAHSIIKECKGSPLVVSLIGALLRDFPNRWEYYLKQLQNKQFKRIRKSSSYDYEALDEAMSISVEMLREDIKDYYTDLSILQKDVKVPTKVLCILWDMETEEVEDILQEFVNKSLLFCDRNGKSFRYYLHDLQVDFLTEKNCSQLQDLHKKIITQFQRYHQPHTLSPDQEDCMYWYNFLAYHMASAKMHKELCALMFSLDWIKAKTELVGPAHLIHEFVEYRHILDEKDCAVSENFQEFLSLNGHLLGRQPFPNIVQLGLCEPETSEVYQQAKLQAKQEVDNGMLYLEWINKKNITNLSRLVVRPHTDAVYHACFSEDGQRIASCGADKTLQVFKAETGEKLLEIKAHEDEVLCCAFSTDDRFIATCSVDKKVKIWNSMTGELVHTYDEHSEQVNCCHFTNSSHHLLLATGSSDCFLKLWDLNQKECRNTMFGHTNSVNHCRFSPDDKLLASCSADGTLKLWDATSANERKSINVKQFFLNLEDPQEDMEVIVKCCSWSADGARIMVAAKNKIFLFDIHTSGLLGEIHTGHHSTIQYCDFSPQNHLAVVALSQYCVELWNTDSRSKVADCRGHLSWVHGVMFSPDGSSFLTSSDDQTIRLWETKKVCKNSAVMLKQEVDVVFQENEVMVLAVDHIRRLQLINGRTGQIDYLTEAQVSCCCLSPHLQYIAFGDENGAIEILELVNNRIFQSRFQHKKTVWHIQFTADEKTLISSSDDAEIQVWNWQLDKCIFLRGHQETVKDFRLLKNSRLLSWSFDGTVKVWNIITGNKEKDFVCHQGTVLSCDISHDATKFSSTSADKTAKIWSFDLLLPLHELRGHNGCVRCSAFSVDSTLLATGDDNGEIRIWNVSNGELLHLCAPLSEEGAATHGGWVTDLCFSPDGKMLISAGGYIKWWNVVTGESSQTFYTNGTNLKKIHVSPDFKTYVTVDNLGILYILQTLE
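Material: biochemical Apaf-1 apoptosome reconstitution. Medium: Hepes buffer, pH 7.5. Also added: cytochrome c activation, bis-DEVD rhodamine 110 substrate. Timing: 30 min compound preincubation, 50 min activation, room temperature. Measured by: rhodamine 110 fluorescence at Ex 480/Em 540 nm.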
PAD4 inh: human PAD4 inhibitors, primary screen, biochemical, fluorescence polarization, 1536-well format; Protein-arginine deiminase type-4 (Homo sapiens), Q9UM07; recombinant PAD4, RCA probe fluorescence polarization; inhibition, % at 6.36 µM; hit rate 0.41% among 330,000;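 active = percent inhibition above a cutoff equal to the mean of all tested compounds plus 3 SD, cut at about 15% in these data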;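 note: 0% = PAD4 with RCA probe and DMSO and 100% = probe without PAD4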
CTSL1 counter: Fasciola hepatica cathepsin L1 inhibitors, primary screen, counter-screen for PFM18AAP inhibitor project, biochemical, QFRET, fluorogenic peptide substrate; recombinant F. hepatica cathepsin L1, Z-Leu-Arg-MCA fluorescence; inhibition, % at 5.96 µM; hit rate 0.49% among 300,000;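 active = inhibition above the mean of all tested compounds plus 3 SD, set per screening campaign, cut at about 17% in these data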;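 note: 0% = plate median of test compound wells and 100% = 1 µM Z-Phe-Ala-diazomethylketone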
PP5 inh: PP5 phosphatase inhibitors, primary screen, biochemical, fluorescence | Serine/threonine-protein phosphatase 5 (Homo sapiens), P53041 | purified PP5c, OMFP substrate fluorescence | inhibition, % at 6.7 µM | hit rate 0.18% among 320,000;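 active = inhibition above the campaign's mean inhibition across all tested compounds plus 3 SD, cut at about 9.5% in these data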;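 note: 0% = DMSO only and 100% = 100 µM cantharidin control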
UCH37 DUB inh: inhibitors of human UCH37 deubiquitinase, primary screen, biochemical, Ub-AMC cleavage, fluorescence; hit rate 0.33% among 330,000; inhibition, % (concentration not given with the values); purified proteasome/UCH37; Ubiquitin carboxyl-terminal hydrolase isozyme L5 (Homo sapiens), Q9Y5K5;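 active = mean inhibition over replicate wells above about 20%, limit read from the data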;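 note: 0% = compound-free wells with enzyme and 100% = wells lacking proteasome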
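system = Proteasome-associated human UCH37 deubiquitinase | amount = 0.15 nM proteasome as dispensed | medium = pH 7.4 Tris-HCl (50 mM) with ovalbumin, ATP-MgCl2, DTT | incubation = 30 min preincubation with enzyme, 25 min cleavage at room temperature | detection = AMC fluorescence 355/460 nm | read-out basis = percent inhibition | controls = no-proteasome and no-compound wells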
* hit, by the source's call; · = no result given. Shown are actives, neighbours in structure and some others; about 2% of the full set was active somewhere.

SMILES | GSTO1 inh | Apaf-1 inh | PAD4 inh | CTSL1 counter | PP5 inh | UCH37 DUB inh
CCCC(=O)NC(c1cccs1)c1cc([N+](=O)[O-])c2cccnc2c1O (configuration not stated) | -4 | · | -4 | 3 | 3 | 13
CCc1nnc(NC(=O)CSc2nc3cccnc3n2Cc2ccccc2)s1 | 36* | 4 | 0 | 1 | 0 | 4
CC(=O)c1cccc(NC(=S)NC2CC2)c1 | 3 | 9 | 3 | -2 | 3 | 4
COC(=O)CCC/C=C1/SCC(NC(=O)c2ccccc2)C1O (configuration not stated) | 9 | -9 | 1 | 48* | 0 | 0
O=C(CNC(=O)c1ccco1)OC(C(=O)c1ccccc1)c1ccccc1 (configuration not stated) | 0 | -2 | 0 | 19* | 2 | 3
O=C(CNc1ccccc1)NN=Cc1ccc2c(c1)OCO2 | · | · | · | · | · | 2
COc1ccc(N2C(=O)C(C)(C)C2c2c(O)ccc3ccccc23)cc1 (configuration not stated) | 7 | 26 | -4 | 17* | 7 | 3
CC[C@H](C)[C@@H](C(=O)NCCCCCCCCCCC(=O)N1CCN(C(=O)OC(C)(C)C)CC1)n1cc(CCCCN=C(NC(=O)OC(C)(C)C)NC(=O)OC(C)(C)C)nn1 | 9 | 56* | 2 | 9 | 5 | ·
O=C(CSc1nnnn1-c1ccccc1)CC(=O)Nc1ccc(Cl)cc1 | -21 | 14 | -5 | 24* | 2 | 2
O=C(/C=C/c1cc[n+](CC(=O)c2ccc3cccc4c3c2CC4)cc1)c1ccc2cccc3c2c1CC3 | 25 | 59* | -6 | 10 | 12* | 0
COc1cc(/C=C2\CCc3c2nc2ccccc2c3C(=O)O)cc(OC)c1OC | 35* | 2 | 4 | 0 | 0 | -15
COc1ccc(CNC(=O)c2noc(C(C)C)c2[N+](=O)[O-])cc1 | 23 | 12 | -3 | 0 | 0 | 5
CC1CCCC(NC(=O)CSC2CCCCC2)C1C (configuration not stated) | 10 | 3 | -1 | -3 | 2 | 1
O=C1C(Nc2ccccc2)=C(NS(=O)(=O)c2ccccc2)C(=O)c2ccccc21 | 3 | 25 | -4 | 3 | 1 | -1
COc1ccccc1NC(=O)c1c(Nc2ccccc2F)sc(C(=O)Nc2cccc(Cl)c2)c1N | -30 | 22 | -24 | 0 | 0 | 3
Cc1ccc(-n2c(=O)c3c4c(sc3n3c(=S)[nH]nc23)CCC4)cc1 | 2 | -2 | 0 | 2 | -2 | 7
Clc1cc(Br)ccc1OCCOCCN1CCOCC1 | -1 | -3 | -5 | -4 | 3 | 29*
O=C(CNc1cccc(C(F)(F)F)c1)NN=Cc1ccccc1C(=O)O | · | · | · | · | · | 3
CC(=NNC(=O)c1cn(-c2cccc(C)n2)cn1)c1ccc(C)cc1 | · | · | · | · | · | -1
COCC(=O)Nc1ccccc1C(=O)NC(C)C | 4 | -1 | -1 | 2 | 1 | 2
N#C[C@@H]1[C@@H]2C(=O)N(c3ccc4c(c3)OCCO4)C(=O)[C@@H]2C2c3ccccc3C=CN21 (some centres not stated) | 14 | 78* | -10 | 8 | 0 | ·
CC=NNC(=O)c1cc(Br)ccc1O | · | · | · | · | · | -76
Cc1cc(C=NNC(N)=S)c(C)n1-c1cccc(Cl)c1 | · | · | · | · | · | 4
CC1CCCCN1S(=O)(=O)c1cnc(Cl)c(Br)c1 (configuration not stated) | 71* | 9 | -4 | -4 | 1 | 3
Cc1ccc2nsnc2c1N | 15 | -4 | -14 | -2 | -1 | -2
COC(=O)c1cc(O)c(O)c(O)c1 | 47* | 6 | 5 | 6 | -6 | 4
COc1ccc(C=NNc2ccccn2)cc1O | · | · | · | · | · | 14
N#C/C(=C/c1ccc(-c2cc(C(=O)O)cc(C(=O)O)c2)o1)c1nc2ccccc2s1 | -93 | 35 | -33 | 7 | -1 | 28*
Cc1ccc(C(=O)NN=C/C=C/c2ccccc2)o1 | · | · | · | · | · | 21*
CC(=NNc1nccnc1Cl)c1ccc(Br)cc1 | · | · | · | · | · | 6
